Measured values from ChEMBL document CHEMBL4334487, “Cytotoxic Microcolin Lipopeptides from the Marine Cyanobacterium Moorea producens” (J Nat Prod, 2019).

Test system: NCI-H460
Test: Cytotoxicity against human NCI-H460 cells assessed as reduction in cell viability incubated for 48 hrs by MTT assay
Assay type: functional, cell-based
Conditions: NCI-H460, 48 h
Summary of the method: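 H-460 non-small-cell lung carcinoma cells in RPMI-1640 with 10% FBS and 1% penicillin/streptomycin, used within 28 passages per frozen batch. Seeded at 3.33 × 10^4 cells/mL, adhered 24 h, then treated 48 h. Ten concentrations from 30 μM down by 0.3164-fold serial dilution; 1% DMSO negative control, doxorubicin positive control.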

Compared with `CCCC[C@@H](C)C[C@@H](C)C(=O)N(C)[C@@H](CC(C)C)C(=O)N[C@H](C(=O)N(C)[C@H](C(=O)N1CCC[C@H]1C(=O)N1C(=O)CC[C@@H]1C)C(C)C)[C@@H](C)OC(C)=O`, `CCCC[C@@H](C)C[C@@H](C)C(=O)N(C)[C@@H](CC(C)C)C(=O)N[C@H](C(=O)N(C)[C@H](C(=O)N1CCC[C@H]1C(=O)N1C(=O)CC[C@@H]1C)C(C)C)[C@@H](C)O` is higher in IC50: 5000 nM for the first, > 30000 nM for the second.

First: CCCC[C@@H](C)C[C@@H](C)C(=O)N(C)[C@@H](CC(C)C)C(=O)N[C@H](C(=O)N(C)[C@H](C(=O)N1C[C@@H](O)C[C@H]1C(=O)N1C(=O)C=C[C@@H]1C)C(C)C)[C@@H](C)OC(=O)CC
Second: CCCC[C@@H](C)C[C@@H](C)C(=O)N(C)[C@@H](CC(C)C)C(=O)N[C@H](C(=O)N(C)[C@H](C(=O)N1C[C@@H](O)C[C@H]1C(=O)N1C(=O)C=C[C@@H]1C)C(C)C)[C@@H](C)OC(C)=O
The IC50 of the first is 33-fold higher: 200 nM for the first, 6 nM for the second. The second is the more potent here.

`CCCC[C@@H](C)C[C@@H](C)C(=O)N(C)[C@@H](CC(C)C)C(=O)N[C@H](C(=O)N(C)[C@H](C(=O)N1CCC[C@H]1C(=O)N1C(=O)C=C[C@@H]1C)C(C)C)[C@@H](C)O` and `CCCC[C@@H](C)C[C@@H](C)C(=O)N(C)[C@@H](CC(C)C)C(=O)N[C@H](C(=O)N(C)[C@H](C(=O)N1CCC[C@H]1C(=O)N1C(=O)C=C[C@@H]1C)C(C)C)[C@@H](C)OC(C)=O` are within 1.5-fold of each other in IC50: 650 nM for the first, 910 nM for the second.

Going from `CCCC[C@@H](C)C[C@@H](C)C(=O)N(C)[C@@H](CC(C)C)C(=O)N[C@H](C(=O)N[C@H](C(=O)N1CCC[C@H]1C(=O)N1C(=O)C=C[C@@H]1C)C(C)C)[C@@H](C)OC(C)=O` to `CCCCCC[C@@H](C)C(=O)N(C)[C@@H](CC(C)C)C(=O)N[C@H](C(=O)N(C)[C@H](C(=O)N1CCC[C@H]1C(=O)N1C(=O)C=C[C@@H]1C)C(C)C)[C@@H](C)OC(C)=O`, the IC50 rises from 69 nM to 550 nM (8-fold). The first is the more potent here.

Compared with `COc1cccc2c1C(=O)c1c(O)c3c(c(O)c1C2=O)C[C@@](O)(C(=O)CO)C[C@@H]3O[C@H]1C[C@H](N)[C@H](O)[C@H](C)O1` [DOXORUBICIN], `CCCC[C@@H](C)C[C@@H](C)C(=O)N(C)[C@@H](CC(C)C)C(=O)N[C@H](C(=O)N(C)[C@H](C(=O)N1C[C@@H](O)C[C@H]1C(=O)N1C(=O)C=C[C@@H]1C)C(C)C)[C@@H](C)O` is 2.4-fold lower in IC50: 180 nM for the first, 75 nM for the second.

`CCCCCC[C@@H](C)C(=O)N(C)[C@@H](CC(C)C)C(=O)N[C@H](C(=O)N(C)[C@H](C(=O)N1C[C@@H](O)C[C@H]1C(=O)N1C(=O)C=C[C@@H]1C)C(C)C)[C@@H](C)OC(C)=O` and `CCCC[C@@H](C)C[C@@H](C)C(=O)N(C)[C@@H](C=C(C)C)C(=O)N[C@H](C(=O)N(C)[C@H](C(=O)N1C[C@@H](O)C[C@H]1C(=O)N1C(=O)C=C[C@@H]1C)C(C)C)[C@@H](C)OC(C)=O` are within 1.5-fold of each other in IC50: 47 nM for the first, 37 nM for the second.

`CCCC[C@@H](C)C[C@@H](C)C(=O)N(C)[C@@H](CC(C)C)C(=O)N[C@H](C(=O)N(C)[C@H](C(=O)N1C[C@@H](O)C[C@H]1C(=O)N1C(=O)CC[C@@H]1C)C(C)C)[C@@H](C)O` and `CCCC[C@@H](C)C[C@@H](C)C(=O)N(C)[C@@H](CC(C)C)C(=O)N[C@H](C(=O)N(C)[C@H](C(=O)N1C[C@@H](O)C[C@H]1C(=O)N1C(=O)CC[C@@H]1C)C(C)C)[C@@H](C)OC(C)=O` are within 1.5-fold of each other in IC50: 2000 nM for the first, 2800 nM for the second.

Going from `CCCC[C@@H](C)C[C@@H](C)C(=O)N(C)[C@@H](C=C(C)C)C(=O)N[C@H](C(=O)N(C)[C@H](C(=O)N1CCC[C@H]1C(=O)N1C(=O)C=C[C@@H]1C)C(C)C)[C@@H](C)OC(C)=O` to `CCCC[C@@H](C)C[C@@H](C)C(=O)N(C)[C@@H](C=C(C)C)C(=O)N[C@H](C(=O)N(C)[C@H](C(=O)N1C[C@@H](O)C[C@H]1C(=O)N1C(=O)C=C[C@@H]1C)C(C)C)[C@@H](C)O`, the IC50 falls from 1000 nM to 160 nM (6.2-fold).

In the case of `CCCC[C@@H](C)C[C@@H](C)C(=O)N(C)[C@@H](CC(C)C)C(=O)N[C@H](C(=O)N(C)[C@H](C(=O)N1C[C@@H](O)C[C@H]1C(=O)O)C(C)C)[C@@H](C)OC(C)=O`, the IC50 is reported as 510 nM.
